Laboratory results published in ChEMBL document CHEMBL4020760, “Discovery of a Small Molecule Probe That Post-Translationally Stabilizes the Survival Motor Neuron Protein for the Treatment of Spinal Muscular Atrophy” (J Med Chem, 2017).
In brackets after ≈: the same amount, converted by molar mass. Activity calls are given as the source filed them. The rule behind the calls is not given here. Peptide text beside a SMILES is read from it. * marks the point of attachment. Cbz = O=C(OCc1ccccc1)*

Tests used:
[1] = molecular target: Survival motor neuron protein (Homo sapiens) (UniProt Q16637); experiment: Stabilization of human luc fused SMN protein expressed in HEK293 cells at 10 uM after 24 hrs in presence of 10 uM cycloheximide by luciferase reporter gene assay; type: cell-based
Method in brief: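 SMN2-luciferase reporter cells were maintained in high-glucose DMEM with 10% FBS, Pen/Strep and hygromycin at 37 °C. They were treated at the same time with cycloheximide (10 μM), to block protein synthesis, and with compound or DMSO. Cells were lysed at set time points, and SMN2-luc (firefly) and Renilla-luc activities were read by dual-luciferase assay.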

[2] = Stabilization of human […] expressed in HEK293 cells expressing SMN2 promoter after 24 hrs by luciferase reporter gene assay; type: cell-based; conditions: HEK293, 24 h
Method in brief: (§1)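 SMN2-luc reporter cells seeded at 25,000/well overnight, then treated 24 h with six doses (3-fold serial dilutions, top final 10 or 30 μM), 0.1% DMSO. Firefly and Renilla luciferase read by dual-luciferase assay, normalized to DMSO as percent; EC50 and maximal activation from curves. Mean ± SEM, ≥3 trials.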

[3] = tested on: Renilla; experiment: Effect on renilla recombinant luciferase protein expressed in HEK293 cells at 10 uM after 24 hrs in presence of 10 uM cycloheximide by renilla luciferase reporter gene assay; type: cell-based
Method in brief: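 SMN2-luc reporter cells given cycloheximide (10 μM) together with compound (10 μM) or DMSO. Lysed at set time points; SMN-luc and Renilla-luc activities measured.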

[4] = molecular target: Survival motor neuron protein (Homo sapiens) (UniProt Q16637); experiment: Stabilization of SMN protein in HEK293 cells assessed as increase in SMN protein half life at 10 uM by pulse-chase experiment; type: cell-based
[5] = tested on: HEK293; experiment: Stabilization of human […] expressed in HEK293 cells expressing SMN2 promoter after 24 hrs by luciferase reporter gene assay relative to control; type: cell-based; conditions: in the assay text read “SMN protein” for “SMN mRNA”; method in brief: as §1
[6] = molecular target: Survival motor neuron protein (Homo sapiens) (UniProt Q16637); experiment: Stabilization of human SMN protein expressed in HEK293 cells expressing SMN2 promoter after 24 hrs by luciferase reporter gene assay relative to control; type: cell-based; method in brief: as §1
[7] = tested on: Liver; experiment: (§2) Half life in mouse liver microsomes; type: ADME, microsome; conditions: microsomes
Method in brief: (§3)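 Compound stability in mouse and human liver microsomes, expressed as half-life in min.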

[8] = tested on: Plasma; experiment: Half life in mouse plasma after 60 mins; type: ADME, cell-free; conditions: 1 h
[9] = Aqueous solubility of the compound at pH 7.4; type: physicochemical; conditions: aqueous solution
Method in brief: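 Kinetic solubility measured in aqueous medium at pH 7.4.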

[10] = molecular target: Survival motor neuron protein (Homo sapiens) (UniProt Q16637); experiment: Stabilization of SMN protein in 3813T fibroblasts derived from human SMA patient assessed as increase in SMN protein level after 48 hrs by SDS-PAGE and immunoblot
[11] = molecular target: Survival motor neuron protein (Homo sapiens) (UniProt Q16637); experiment: Stabilization of SMN protein in 3813T fibroblasts derived from human SMA patient assessed as increase in SMN protein level at 2 uM after 48 hrs by SDS-PAGE and immunoblot
Method in brief: (§4)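 hTERT-immortalized SMA patient 3813T fibroblasts seeded at 6000/well, next day dosed for 48 h at indicated concentrations, 0.1% DMSO. Lysed in boiling buffer (150 mM NaCl, 10 mM Tris pH 8.0, 2% SDS), run on 10% SDS-PAGE, SMN immunoblotted, normalized to tubulin or actin as fold over DMSO; one-way ANOVA with Dunnett.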

[12] = tested on: Liver; experiment: Half life in human liver microsomes; type: ADME, microsome; method in brief: as §3
[13] = tested on: Plasma; experiment: Cmax in mouse plasma at 20 mg/kg, ip after 30 mins; type: ADME, organism-based; set-up: dose 20 mg/kg, route intraperitoneal; conditions: in vivo, 0.5 h, BLD = below limit of detection
[14] = molecular target: Survival motor neuron protein (Homo sapiens) (UniProt Q16637); experiment: Stabilization of SMN protein in 3813T fibroblasts derived from human SMA patient assessed as increase in SMN protein level at 2 uM after 48 hrs by SDS-PAGE and immunoblot
[15] = Cmax in mouse plasma at 20 mg/kg, ip; type: ADME, organism-based; set-up: dose 20 mg/kg, route intraperitoneal; conditions: plasma
[16] = Cmax in mouse brain at 20 mg/kg, ip; type: ADME, organism-based; set-up: dose 20 mg/kg, route intraperitoneal
[17] = molecular target: Survival motor neuron protein (Homo sapiens) (UniProt Q16637); experiment: Stabilization of SMN protein in 3813T fibroblasts derived from human SMA patient assessed as increase in SMN protein level after 48 hrs by SDS-PAGE and immunoblot; method in brief: as §4
[18] = tested on: Brain; experiment: Cmax in mouse brain at 20 mg/kg, ip after 30 mins; type: ADME, organism-based; set-up: dose 20 mg/kg, route intraperitoneal; conditions: in vivo, 0.5 h, BLD = below limit of detection
[19] = tested on: HEK293; experiment: Inhibition of autophagy in HEK293 cells assessed as increase in LC3-2 level at 10 uM after 8 hrs by immunoblot analysis; conditions: Homo sapiens
[20] = tested on: HEK293; experiment: Inhibition of autophagy in HEK293 cells assessed as increase in p62 level at 10 uM after 8 hrs by immunoblot analysis; conditions: Homo sapiens
[21] = as §2; type: ADME, microsome; conditions: liver microsomes; method in brief: as §3
[22] = tested on: HEK293; experiment: Effect on human luciferase-tagged SMN mRNA expressed in HEK293 cells assessed as SMN exon 7 included transcript at 10 uM after 24 hrs by qRT-PCR relative to GAPDH mRNA expression; type: cell-based
Method in brief: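 SMN2-luciferase reporter cells treated with compound; total RNA isolated with Trizol, DNase I treated and reverse transcribed. SYBR Green qPCR for SMN exon 7-included and full-length transcripts, with GAPDH as reference.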

[23] = tested on: HEK293; experiment: Effect on cycloheximide-induced reduction in basal level of polyubiquitinated protein level in HEK293 cells at 1 uM pretreated for 2 hrs followed by cycloheximide addition measured after 6 hrs by SDS-PAGE analysis; type: functional, cell-based; conditions: Homo sapiens
Method in brief: (§5)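 HEK293 cells pretreated 2 h with test compound or MG-132 (1 and 10 μM), then DMSO or cycloheximide (10 μM) added and incubated a further 6 h; final DMSO 0.2%. Lysates run on 4–15% gradient SDS-PAGE; anti-ubiquitin blot for polyubiquitinated proteins, tubulin as loading control.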

[24] = species on record: Homo sapiens; experiment: Inhibition of proteasome in HEK293 cells assessed as increase in polyubiquitinated protein level at 1 and 10 uM incubated for 2 hrs by SDS-PAGE analysis; type: cell-based; method in brief: as §5
[25] = species on record: Homo sapiens; experiment: Inhibition of proteasome in HEK293 cells assessed as stabilization of SMN protein by measuring increase in SMN protein half life at 10 uM by pulse-chase experiment; type: cell-based

Sequence of Survival motor neuron protein (Homo sapiens) (Q16637 whole entry, the tested form may be a part): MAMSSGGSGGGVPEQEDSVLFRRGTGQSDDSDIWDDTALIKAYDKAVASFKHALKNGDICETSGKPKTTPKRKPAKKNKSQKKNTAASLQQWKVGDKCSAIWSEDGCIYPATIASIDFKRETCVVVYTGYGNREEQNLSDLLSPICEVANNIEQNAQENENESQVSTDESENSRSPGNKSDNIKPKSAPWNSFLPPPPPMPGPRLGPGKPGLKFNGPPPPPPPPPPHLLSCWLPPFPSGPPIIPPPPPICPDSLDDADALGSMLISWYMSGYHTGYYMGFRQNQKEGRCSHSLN

COc1cc2c(c(OC)c1OC)C(c1cc(Br)ccc1F)CC(=O)N2 (stereo unspecified)
Activity [1]: Active
EC50 [2]: 8.3 µM
Activity [3]: Active
Activity [4]: inactive
Activity [5]: 186%

Cc1c(C(=O)Nc2ccc(F)c(Cl)c2)noc1C(C)C
Activity [6]: 182%
t1/2 [7]: < 5 min
t1/2 [8]: 76 min

CC(C)c1cc(C(=O)Nc2ncco2)no1
Activity [6]: inactive

CC(C)c1cc(C(=O)Nc2ccccc2)no1
Activity [6]: 190%
t1/2 [7]: < 5 min
solubility kinetic [9]: 59 µM (≈ 13.6 µg/mL)
t1/2 [8]: 8 min

Cc1ccc(NC(=O)c2cc(C(C)C)on2)cc1
Activity [6]: 200%

CC(C)c1cc(NC(=O)Nc2ccc(F)c(Cl)c2)no1
Activity [6]: inactive

CC(C)c1cc(C(=O)NC2Cc3ccccc3C2)no1
Activity [6]: inactive

CC(C)c1cc(C(=O)Nc2nc3ccccc3[nH]2)no1
Activity [6]: 211%
t1/2 [7]: < 5 min
solubility kinetic [9]: 12 µM (≈ 3.24 µg/mL)

CC(C)(C)c1cc(C(=O)Nc2ccc(F)c(Cl)c2)no1
Activity [6]: 140%

CC(C)c1cc(C(=O)Nc2ccc(F)cc2)no1
Activity [6]: 182%

CC(C)c1cc(C(=O)Nc2ccccn2)no1
Activity [6]: 195%
Activity [10]: Dose-dependent effect
fold change (FC) [11]: 2
t1/2 [12]: > 120 min
Cmax [13]: Bld
t1/2 [7]: > 120 min
fold change (FC) [14]: 2
Cmax [15]: 2 to 3 ng/mL
Cmax [16]: 5 to 6 ng/mL
solubility kinetic [9]: 77 µM (≈ 17.8 µg/mL)
Activity [17]: Dose-dependent effect
Cmax [18]: Bld
t1/2 [8]: < 5 min

CC(C)c1cc(C(=S)Nc2ccc(F)c(Cl)c2)no1
Activity [6]: 120%

O=C(CCCCCCC(=O)Nc1ccccc1)NO
Activity [1]: Active
Activity [3]: Active

O=C(Nc1ccc(F)c(Cl)c1)c1cc(C2CCCCC2)on1
Activity [6]: inactive

Cc1cc(C(=O)Nc2ccc(F)c(Cl)c2)no1
Activity [6]: inactive

CC(C)c1cc(NC(=O)c2ccc(F)c(Cl)c2)on1
Activity [6]: 137%

Cc1cccc(NC(=O)c2cc(C(C)C)on2)c1
Activity [6]: 150%

COc1ccccc1NC(=O)c1cc(C(C)C)on1
Activity [6]: 80%

CC(C)c1nc(NC(=O)c2ccc(F)c(Cl)c2)cs1
Activity [6]: 131%

CC(C)c1cc(C(=O)Nc2cccc(F)c2)no1
Activity [6]: 180%
t1/2 [7]: < 5 min
solubility kinetic [9]: 49 µM (≈ 12.2 µg/mL)

O=C(Nc1ccc(F)c(Cl)c1)c1cc(C2CCCC2)on1
Activity [6]: inactive

CC(C)c1cc(C(=O)Nc2ccncc2)no1
Activity [6]: inactive

CC(C)c1cc(C(=O)Nc2cccc(Cl)c2)no1
Activity [6]: 160%

CC(C)c1cc(C(=O)Nc2nc3ccccc3s2)no1
Activity [6]: 124%

CCc1cc(C(=O)Nc2ccc(F)c(Cl)c2)no1
Activity [6]: 165%

CC(C)c1cc(C(=O)Nc2ccccc2Cl)no1
Activity [6]: 114%

O=C(Nc1ccc(F)c(Cl)c1)c1cc(Cc2ccccc2)on1
Activity [6]: 116%

CC(C)c1cc(CNc2ccc(F)c(Cl)c2)no1
Activity [6]: 137%

CC(C)c1cc(C(=O)Nc2ccccc2F)no1
Activity [6]: 175%
t1/2 [8]: 9 min

CCN(CC)CCCC(C)Nc1ccnc2cc(Cl)ccc12 (stereo unspecified)
Activity [19]: Active
Activity [20]: Active

O=C(Nc1ccc(F)c(Cl)c1)c1cc(-c2ccccc2)on1
Activity [6]: inactive

O=C(Nc1ncc(C2CCC2)s1)c1ccc(F)c(Cl)c1
t1/2 [7]: < 5 min

CC(C)c1cc(C(=O)Nc2nccs2)no1
Activity [6]: 166%

CC(C)c1cc(C(=O)Nc2ccc(F)c(Cl)c2)no1
Activity [6]: 242%
Activity [1]: Active
Activity [3]: inactive
Activity [4]: Active
half-life [21]: ≤ 5 min
Activity [22]: inactive
solubility kinetic [9]: 6 µM (≈ 1.7 µg/mL)
t1/2 [8]: 13 min

CC(C)Cc1cc(C(=O)Nc2ccc(F)c(Cl)c2)no1
Activity [6]: 180%

CC(C)c1cc(NC(=O)c2ccc(F)c(Cl)c2)no1
Activity [6]: 188%
t1/2 [8]: 183 min

CC(C)C[C@@H](C=O)NC(=O)[C@H](CC(C)C)NC(=O)[C@H](CC(C)C)NC(=O)OCc1ccccc1 (Cbz-Leu-Leu-Leu-aldehyde)
Activity [23]: Active
inhibition [24]: Active
inhibition [25]: Active

Cc1ccccc1NC(=O)c1cc(C(C)C)on1
Activity [6]: 125%

CC(C)c1cc(C(=O)Nc2ccc(Cl)cc2)no1
Activity [6]: 168%

COc1cccc(NC(=O)c2cc(C(C)C)on2)c1
Activity [6]: 147%

CC(C)c1cc(C(=O)Oc2ccc(F)c(Cl)c2)no1
Activity [6]: inactive

CC(C)c1cc(C(=O)Nc2cccnc2)no1
Activity [6]: 94%

O=C(Nc1ccc(F)c(Cl)c1)c1ccon1
Activity [6]: inactive

CC(C)c1cc(C(=O)N(C)c2ccc(F)c(Cl)c2)no1
Activity [6]: inactive
t1/2 [8]: 5 min

CC(C)c1cc(C(=O)N2CCc3ccccc32)no1
Activity [6]: 164%
t1/2 [8]: < 5 min

CC(C)c1cc(C(=O)Nc2nc3ccccc3n2C)no1
Activity [6]: 219%
